In ChEMBL document CHEMBL4196174, “Discovery of Indole Derivatives as Novel and Potent Dengue Virus Inhibitors” (J Med Chem, 2018):
pEC50, pIC50: −log10 of the molar value. Converted amounts (≈) assume the structure as drawn.

Legend:
[1] = Drug metabolism in human liver microsomes after 15 mins; assay type: ADME, microsome; settings: for metabolised at 0.25 h: liver microsomes, read-out: Drug metabolism; for Drug metabolism: microsomes, 0.25 h
Outline: (§1)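 Percentage of compound metabolized after 15 min incubation with human or rat liver microsomes.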

[2] = Protein binding in human plasma; assay type: ADME, cell-free; settings: for fraction unbound: read-out: PPB (converted)
P-gp (MDR1) = test: (§2) Apparent permeability across apical to basolateral side in MDR1 transfected pig LLC-PK1 cells in absence of P-gp inhibitor GF120918; assay type: ADME, cell-based, Sus scrofa; settings: LLC-PK1
Outline: (§3)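 Permeability measured in MDR1-transfected LLC-PK1 cells without the P-gp inhibitor GF120918.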

Cytochrome P450 1A2 = molecular target: T1, Cytochrome P450 1A2 (Homo sapiens, UniProt P05177); test: Inhibition of CYP1A2 (unknown origin); assay type: ADME
T1 sequence (P05177 whole entry): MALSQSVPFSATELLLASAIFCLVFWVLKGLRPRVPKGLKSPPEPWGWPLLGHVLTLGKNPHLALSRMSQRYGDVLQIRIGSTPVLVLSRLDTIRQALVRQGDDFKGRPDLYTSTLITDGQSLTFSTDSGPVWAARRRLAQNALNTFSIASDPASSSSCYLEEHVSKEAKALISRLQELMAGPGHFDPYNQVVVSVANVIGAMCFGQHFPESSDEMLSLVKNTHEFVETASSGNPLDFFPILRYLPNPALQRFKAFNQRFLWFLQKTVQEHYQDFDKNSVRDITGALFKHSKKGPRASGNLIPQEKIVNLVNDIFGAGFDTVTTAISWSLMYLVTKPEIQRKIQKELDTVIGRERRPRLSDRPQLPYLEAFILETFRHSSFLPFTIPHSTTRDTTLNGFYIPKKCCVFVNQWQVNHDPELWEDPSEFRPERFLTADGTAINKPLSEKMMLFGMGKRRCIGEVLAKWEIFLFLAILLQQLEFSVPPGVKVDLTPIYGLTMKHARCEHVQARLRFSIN

dengue virus type 2 [3] = test: Antiviral activity against Dengue virus 2 Rega infected in African green monkey Vero cells assessed as reduction in viral yield after 4 days by qRT-PCR analysis; assay type: functional, organism-based
Outline: (§4)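 Virus yield reduction in Vero cells (seeded 5×10^4/well). Next day infected with DENV (MOI 0.01) in assay medium (MEM, 2% FBS, 0.075% bicarbonate, 2 mM L-glutamine). After 1 h, input virus was removed and cells rinsed 3 times. Medium with 3- or 5-fold compound serial dilutions was then added. Incubation was 4 days (DENV-2, DENV-4) or 7 days (DENV-1, DENV-3). Supernatant viral RNA was measured by RT-qPCR, and EC50 obtained by logarithmic interpolation.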

Cytochrome P450 3A4 = Cytochrome P450 3A4 (Homo sapiens, UniProt P08684); test: Inhibition of CYP3A4 (unknown origin); assay type: ADME
Cytochrome P450 2C9 = Cytochrome P450 2C9 (Homo sapiens, UniProt P11712); test: Inhibition of CYP2C9 (unknown origin); assay type: ADME
[4] = Protein binding in rat plasma; assay type: ADME, cell-free; settings: for fraction unbound: read-out: PPB (converted)
[5] = (§5) Cytotoxicity against African green monkey Vero cells assessed as cell growth inhibition after 4 days by MTS/PMS method; assay type: cell-based; settings: chlorocebus sabaeus, Vero cells
Outline: (§6)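 Cytotoxicity run as in the yield assay, but without virus. Vero cells (5×10^4/well) were exposed to 3- or 5-fold serial dilutions in MEM with 2% FBS. Viability was read by the MTS/PMS colorimetric method. CC50 was derived by logarithmic interpolation.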

Cytochrome P450 2C19 = Cytochrome P450 2C19 (Homo sapiens, UniProt P33261); test: Inhibition of CYP2C19 (unknown origin); assay type: ADME
Cytochrome P450 2D6 = Cytochrome P450 2D6 (Homo sapiens, UniProt P10635); test: Inhibition of CYP2D6 (unknown origin); assay type: ADME
[6] = Drug metabolism in rat liver microsomes after 15 mins; assay type: ADME, microsome; settings: for metabolised at 0.25 h: liver microsomes, read-out: Drug metabolism; for Drug metabolism: microsomes, 0.25 h; outline: as §1
[7] = Solubility of the compound in DMSO solution at pH 7.4; assay type: physicochemical
Outline: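 Solubility measured at pH 7.4, starting from a DMSO solution.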

dengue virus type 3 = test: Antiviral activity against Dengue virus 3 H87 infected in African green monkey Vero cells assessed as reduction in viral yield after 7 days by qRT-PCR analysis; assay type: functional, organism-based; settings: 168 h; outline: as §4
dengue virus type 4 = test: Antiviral activity against Dengue virus 4 DAKHD34460 infected in African green monkey Vero cells assessed as reduction in viral yield after 4 days by qRT-PCR analysis; assay type: functional, organism-based; settings: 96 h; outline: as §4
dengue virus type 1 = test: Antiviral activity against Dengue virus 1 Djibouti D1/H/IMTSSA/98/606 infected in African green monkey Vero cells assessed as reduction in viral yield after 7 days by qRT-PCR analysis; assay type: functional, organism-based; settings: Djibouti D1/H/IMTSSA/98/606, Vero, 168 h; outline: as §4
[8] = molecular target: Voltage-gated inwardly rectifying potassium channel KCNH2 (Homo sapiens, UniProt Q12809); test: Inhibition of human ERG
Salmonella typhimurium [9] = test: Mutagenicity in Salmonella typhimurium in presence of human liver S9 fraction by Ames test; assay type: toxicity, organism-based; settings: salmonella enterica subsp. enterica serovar typhimurium
Salmonella typhimurium [10] = test: Mutagenicity in Salmonella typhimurium in absence of human liver S9 fraction by Ames test; assay type: toxicity, organism-based; settings: salmonella enterica subsp. enterica serovar typhimurium
[11] = Selectivity index, ratio of CC50 for African green monkey Vero cells to EC50 for Dengue virus 2 Rega; assay type: toxicity; settings: read-out: Ratio CC50/EC50
dengue virus type 2 [12] = test: Antiviral activity against Dengue virus 2 Rega infected in African green monkey Vero cells assessed as log10 reduction of viral RNA replication at nontoxic dose after 4 days by qRT-PCR analysis relative to control; assay type: functional
[13] = Half life in human liver microsomes; assay type: ADME, microsome
[14] = as §2; assay type: ADME, cell-based, Sus scrofa; settings: llc-pk1; outline: as §3
Vero = test: as §5; assay type: cell-based; settings: chlorocebus sabaeus, vero, 96 h; outline: as §6
[15] = Cmax in rat at 10 mg/kg, po; assay type: ADME, organism-based; set-up: dose 10 mg/kg, route oral; settings: in vivo
Outline: (§7)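 Rat PK. Intravenous dose was 2.5 mg/kg in PEG400/water 7/3. Oral dose was 10 mg/kg in PEG400.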

[16] = Volume of distribution at steady state in rat at 2.5 mg/kg, iv; assay type: ADME, organism-based; settings: in vivo, read-out: Vdss; outline: as §7
[17] = Oral bioavailability in rat at 10 mg/kg; assay type: ADME, organism-based; settings: in vivo; outline: as §7
[18] = Half life in rat at 2.5 mg/kg, iv; assay type: ADME, organism-based; settings: in vivo; outline: as §7
[19] = AUClast in rat at 10 mg/kg, po; assay type: ADME, organism-based; set-up: dose 10 mg/kg, route oral, time 0 - last; settings: in vivo; outline: as §7
[20] = Clearance in rat at 2.5 mg/kg, iv; assay type: ADME, organism-based; settings: in vivo; outline: as §7

Cytochrome P450 2D6, sequence (P10635 whole entry): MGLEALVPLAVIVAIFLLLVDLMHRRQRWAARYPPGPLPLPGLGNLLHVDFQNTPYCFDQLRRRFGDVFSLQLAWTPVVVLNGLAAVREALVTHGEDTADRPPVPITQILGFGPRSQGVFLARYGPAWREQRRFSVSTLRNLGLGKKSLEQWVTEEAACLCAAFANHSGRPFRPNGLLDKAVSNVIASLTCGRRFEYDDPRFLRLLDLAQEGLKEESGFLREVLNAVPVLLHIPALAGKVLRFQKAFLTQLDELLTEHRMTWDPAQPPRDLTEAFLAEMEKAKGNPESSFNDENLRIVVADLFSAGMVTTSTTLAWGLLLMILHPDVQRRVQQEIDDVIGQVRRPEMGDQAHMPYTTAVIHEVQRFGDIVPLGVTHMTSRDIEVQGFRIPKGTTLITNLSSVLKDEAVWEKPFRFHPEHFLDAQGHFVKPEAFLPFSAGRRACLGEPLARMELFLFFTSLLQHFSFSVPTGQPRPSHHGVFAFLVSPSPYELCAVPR
Cytochrome P450 2C9, sequence (P11712 whole entry): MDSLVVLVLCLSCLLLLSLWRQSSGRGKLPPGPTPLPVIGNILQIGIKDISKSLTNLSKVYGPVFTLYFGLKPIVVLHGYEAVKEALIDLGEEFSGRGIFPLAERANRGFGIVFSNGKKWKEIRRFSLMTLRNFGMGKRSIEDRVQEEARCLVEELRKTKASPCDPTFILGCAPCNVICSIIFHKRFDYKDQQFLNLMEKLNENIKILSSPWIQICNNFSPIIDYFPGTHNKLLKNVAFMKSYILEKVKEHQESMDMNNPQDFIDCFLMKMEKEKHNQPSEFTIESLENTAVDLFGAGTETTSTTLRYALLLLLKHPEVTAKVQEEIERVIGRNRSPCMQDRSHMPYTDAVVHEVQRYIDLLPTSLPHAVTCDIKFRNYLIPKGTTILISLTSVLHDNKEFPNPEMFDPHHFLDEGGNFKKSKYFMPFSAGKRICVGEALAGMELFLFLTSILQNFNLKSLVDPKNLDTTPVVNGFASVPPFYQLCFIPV
Cytochrome P450 2C19, sequence (P33261 whole entry): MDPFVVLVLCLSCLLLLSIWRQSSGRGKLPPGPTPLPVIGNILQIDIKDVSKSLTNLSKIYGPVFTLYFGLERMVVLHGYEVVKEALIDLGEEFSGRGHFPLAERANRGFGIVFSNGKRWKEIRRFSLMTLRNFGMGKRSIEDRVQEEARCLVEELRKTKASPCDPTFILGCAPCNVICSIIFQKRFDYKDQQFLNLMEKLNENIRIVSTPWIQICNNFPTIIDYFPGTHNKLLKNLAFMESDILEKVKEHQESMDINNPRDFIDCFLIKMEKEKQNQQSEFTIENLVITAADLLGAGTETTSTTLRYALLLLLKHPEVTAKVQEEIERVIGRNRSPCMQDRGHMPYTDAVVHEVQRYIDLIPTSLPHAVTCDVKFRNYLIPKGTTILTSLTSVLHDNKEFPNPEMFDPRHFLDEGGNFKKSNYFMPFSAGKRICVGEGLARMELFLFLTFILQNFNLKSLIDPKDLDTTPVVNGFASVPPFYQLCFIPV
Voltage-gated inwardly rectifying potassium channel KCNH2, sequence (Q12809 whole entry): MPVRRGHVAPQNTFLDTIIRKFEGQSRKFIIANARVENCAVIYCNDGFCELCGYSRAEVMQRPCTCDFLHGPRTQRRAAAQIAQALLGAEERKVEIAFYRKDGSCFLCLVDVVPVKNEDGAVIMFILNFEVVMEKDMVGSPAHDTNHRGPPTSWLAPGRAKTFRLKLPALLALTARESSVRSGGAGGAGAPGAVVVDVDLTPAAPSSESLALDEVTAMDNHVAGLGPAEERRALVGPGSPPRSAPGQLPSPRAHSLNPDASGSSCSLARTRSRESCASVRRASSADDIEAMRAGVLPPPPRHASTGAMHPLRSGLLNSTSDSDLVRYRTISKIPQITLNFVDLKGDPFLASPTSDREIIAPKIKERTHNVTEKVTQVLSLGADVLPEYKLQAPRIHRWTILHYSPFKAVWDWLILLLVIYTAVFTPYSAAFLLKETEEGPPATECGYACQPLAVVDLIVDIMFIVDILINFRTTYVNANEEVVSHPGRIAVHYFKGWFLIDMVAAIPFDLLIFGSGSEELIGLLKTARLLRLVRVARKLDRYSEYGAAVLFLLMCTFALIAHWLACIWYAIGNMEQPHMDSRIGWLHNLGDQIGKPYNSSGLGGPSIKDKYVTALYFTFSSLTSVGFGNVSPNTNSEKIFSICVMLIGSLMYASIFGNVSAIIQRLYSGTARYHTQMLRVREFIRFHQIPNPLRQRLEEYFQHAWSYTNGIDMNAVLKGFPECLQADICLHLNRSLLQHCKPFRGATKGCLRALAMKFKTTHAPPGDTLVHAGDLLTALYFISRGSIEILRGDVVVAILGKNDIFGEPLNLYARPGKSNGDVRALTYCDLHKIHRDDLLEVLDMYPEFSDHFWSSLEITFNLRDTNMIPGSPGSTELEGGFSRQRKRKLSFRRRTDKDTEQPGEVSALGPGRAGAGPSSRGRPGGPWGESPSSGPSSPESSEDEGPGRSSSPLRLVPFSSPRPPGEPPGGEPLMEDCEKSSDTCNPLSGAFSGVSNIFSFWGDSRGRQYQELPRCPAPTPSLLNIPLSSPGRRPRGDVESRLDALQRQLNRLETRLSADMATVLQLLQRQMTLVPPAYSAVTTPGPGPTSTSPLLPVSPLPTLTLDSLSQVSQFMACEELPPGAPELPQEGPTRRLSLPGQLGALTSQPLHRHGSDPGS
Cytochrome P450 3A4, sequence (P08684 whole entry): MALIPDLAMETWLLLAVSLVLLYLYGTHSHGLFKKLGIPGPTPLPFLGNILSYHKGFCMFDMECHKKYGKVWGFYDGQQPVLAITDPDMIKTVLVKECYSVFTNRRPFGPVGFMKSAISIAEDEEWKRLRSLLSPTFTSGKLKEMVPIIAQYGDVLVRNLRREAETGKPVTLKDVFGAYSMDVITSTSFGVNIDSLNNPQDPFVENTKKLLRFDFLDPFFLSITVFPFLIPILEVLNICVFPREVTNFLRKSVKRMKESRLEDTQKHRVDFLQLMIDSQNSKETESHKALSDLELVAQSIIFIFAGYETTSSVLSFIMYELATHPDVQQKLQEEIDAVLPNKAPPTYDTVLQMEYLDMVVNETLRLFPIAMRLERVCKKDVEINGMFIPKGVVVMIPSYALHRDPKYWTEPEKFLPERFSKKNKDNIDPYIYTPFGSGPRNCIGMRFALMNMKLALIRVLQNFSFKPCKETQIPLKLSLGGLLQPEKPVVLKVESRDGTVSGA

SMILES	metabolised at 0.25 h [1] [%]	fraction unbound [2]	Papp A→B (P-gp (MDR1)) [nm/s]	pIC50 (Cytochrome P450 1A2)	pEC50 (dengue virus type 2 [3]; Dengue virus, Rega, Vero, 96 h)	pIC50 (Cytochrome P450 3A4)	pIC50 (Cytochrome P450 2C9)	fraction unbound [4]	CC50 at 96 h [5] [µM]	pIC50 (Cytochrome P450 2C19)	pIC50 (Cytochrome P450 2D6)	metabolised at 0.25 h [6] [%]	solubility ([7]; read-out: solubility) [µM]	pEC50 (dengue virus type 3)	pEC50 (dengue virus type 4)	pEC50 (dengue virus type 1)	pIC50 [8]	Activity (Salmonella typhimurium [9])	Activity (Salmonella typhimurium [10])	pEC50 (dengue virus type 2 [3]; vero)	further results
COc1cccc(NC(C(=O)c2c[nH]c3ccccc23)c2nc3ccccc3o2)c1 (centres undefined)	19	< 0.002	56	5.38	7.96	< 5.00	5.21	< 0.004	13	5.49	< 5.00	99	1 (≈ 0.397 µg/mL)								
COc1cc(NC(C(=O)c2c[nH]c3ccccc23)c2cccnc2)cc(OC)c1 (centres undefined)					7.82				69					6.51	5.60	6.76					
COc1cncc(NC(C(=O)c2c[nH]c3ccccc23)c2ccccc2)c1 (centres undefined)	23	0.005	47	5.55	7.44	7.30	5.48	0.008	20	5.60	5.08	86	42 (≈ 15 µg/mL)				5.46	Non-Toxic	Non-Toxic		
COc1ccc(NC(C(=O)c2c[nH]c3ccccc23)c2ccccc2)cc1OC (centres undefined)					7.11				29					4.53	5.35	5.80		Non-Toxic	Non-Toxic		selectivity ratio [11]: 380; FC (dengue virus type 2 [12]): 3.8
COc1cc(NC(C(=O)c2c[nH]c3ccc(F)cc23)c2ccccc2)cc(OC)c1 (centres undefined)					8.15				13					6.17	5.32	6.61		Non-Toxic	Non-Toxic		
COc1cc(NC(C(=O)c2c[nH]c3ccc(CCCO)cc23)c2ccccc2)cc(OC)c1 (centres undefined)					7.02				56				23 (≈ 10.2 µg/mL)								half-life [13]: 0.633 h
COc1cc(NC(C(=O)c2c[nH]c3ccccc23)c2ccccc2)cc(OC)c1 (racemic)				5.62		< 5.00	5.32			5.40	< 5.00						< 4.30	Non-Toxic	Non-Toxic	8.15	Drug metabolism [1]: 11%; PPB [2]: 99.8%; Papp [14]: 75 nm/s; PPB [4]: 99.9%; CC50 (Vero): 16 µM; Drug metabolism [6]: 63%
COc1cc(NC(C(=O)c2c[nH]c3ccccc23)c2ccccc2)cc(OCCO)c1 (single isomer, unassigned; (+))		0.01	18	< 5.00		< 5.00	5.51	0.008		5.36	< 5.00	21	48 (≈ 20 µg/mL)				< 4.30			7.92	Drug metabolism [1]: 2%; Cmax [15]: 0.706 µM; Vd [16]: 5.8 L/kg; CC50 (Vero): 105 µM; bioavailability [17]: 64%; half-life [18]: 2.4 h; AUC(0-t) [19]: 7.32 µM·h; clearance [20]: 2.1 L/h/kg
COc1cc(NC(C(=O)c2c[nH]c3ccccc23)c2ccccc2)cc(OC)c1 (single isomer, unassigned; (+))	14		76	5.85		< 5.00	5.49	0.002	13	5.64	< 5.00		6 (≈ 2.32 µg/mL)	7.04	5.72	7.33				9.00	Cmax [15]: 0.088 µM; PPB [2]: 99.7%; Vd [16]: 26 L/kg; bioavailability [17]: 7%; half-life [18]: 4.7 h; Drug metabolism [6]: 37%; AUC(0-t) [19]: 0.422 µM·h; clearance [20]: 4.02 L/h/kg
COc1cc(NC(C(=O)c2c[nH]c3ccccc23)c2ccccc2)cc(OC)c1 (stereo in doubt; 12b)				5.19		< 5.00	5.52			5.52	< 5.00									6.46	Drug metabolism [1]: 16%; PPB [2]: 99.9%; Papp [14]: 74 nm/s; PPB [4]: > 99.9%; CC50 (Vero): 11 µM; Drug metabolism [6]: 91%; solubility [7]: 9 µM (≈ 3.48 µg/mL)
